Test results published in ChEMBL document CHEMBL4715860 (J Med Chem, 2020).

Columns and labels:
[1] = Substrate activity at human P-glycoprotein stably expressed in MDCK cells at 1 uM measured after 5 to 20 mins by UPLC-MS/MS analysis; assay type: ADME, cell-based; settings: time 5-20 min
Outline: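 CRISPR canine-MDR1-knockout MDCKII cells stably expressing human MDR1, with the knockout parent line as control. Cells grown 5 days on TransWell filters and preincubated in HBSS 30 min at 37 °C. Compound at 1 μM added apical or basolateral. Receiver sampled at 5, 10 and 20 min; UPLC-MS/MS.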

CYP1A1 = target: T1, CYP1A1 (Homo sapiens, UniProt P04798); experiment: Drug metabolism assessed as human recombinant CYP1A1 expressed in baculovirus infected insect cells-mediated metabolism by measuring parent compound remaining at 1 uM incubated for 60 mins in presence of NADPH regenerating system by UHPLC based LC-MS analysis; assay type: ADME; settings: read-out: Stabilty
T1 sequence (P04798 whole entry): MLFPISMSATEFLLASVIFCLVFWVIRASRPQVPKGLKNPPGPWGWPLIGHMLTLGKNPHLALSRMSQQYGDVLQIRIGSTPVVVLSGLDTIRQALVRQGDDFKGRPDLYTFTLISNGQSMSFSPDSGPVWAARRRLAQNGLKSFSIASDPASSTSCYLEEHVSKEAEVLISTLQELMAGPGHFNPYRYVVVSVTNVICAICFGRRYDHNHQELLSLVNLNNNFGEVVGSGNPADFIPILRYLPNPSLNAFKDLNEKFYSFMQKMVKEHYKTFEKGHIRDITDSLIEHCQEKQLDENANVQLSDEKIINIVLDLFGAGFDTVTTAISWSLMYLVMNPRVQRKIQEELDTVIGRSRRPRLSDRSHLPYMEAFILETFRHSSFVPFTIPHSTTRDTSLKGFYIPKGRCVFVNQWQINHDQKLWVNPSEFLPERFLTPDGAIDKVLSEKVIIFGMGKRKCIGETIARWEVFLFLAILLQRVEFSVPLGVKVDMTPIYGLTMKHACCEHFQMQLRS

[2] = target: Phosphatidylinositol 4,5-bisphosphate 3-kinase catalytic subunit gamma isoform (Homo sapiens, UniProt P48736); experiment: Binding affinity to wild-type human partial length PIK3CG (S144 to A1102 residues) expressed in HEK293 cells measured after 1 hr by Kinomescan method; assay type: cell-based
Chain of Phosphatidylinositol 4,5-bisphosphate 3-kinase catalytic subunit gamma isoform (P48736 whole entry, the tested form may be a part, canonical isoform): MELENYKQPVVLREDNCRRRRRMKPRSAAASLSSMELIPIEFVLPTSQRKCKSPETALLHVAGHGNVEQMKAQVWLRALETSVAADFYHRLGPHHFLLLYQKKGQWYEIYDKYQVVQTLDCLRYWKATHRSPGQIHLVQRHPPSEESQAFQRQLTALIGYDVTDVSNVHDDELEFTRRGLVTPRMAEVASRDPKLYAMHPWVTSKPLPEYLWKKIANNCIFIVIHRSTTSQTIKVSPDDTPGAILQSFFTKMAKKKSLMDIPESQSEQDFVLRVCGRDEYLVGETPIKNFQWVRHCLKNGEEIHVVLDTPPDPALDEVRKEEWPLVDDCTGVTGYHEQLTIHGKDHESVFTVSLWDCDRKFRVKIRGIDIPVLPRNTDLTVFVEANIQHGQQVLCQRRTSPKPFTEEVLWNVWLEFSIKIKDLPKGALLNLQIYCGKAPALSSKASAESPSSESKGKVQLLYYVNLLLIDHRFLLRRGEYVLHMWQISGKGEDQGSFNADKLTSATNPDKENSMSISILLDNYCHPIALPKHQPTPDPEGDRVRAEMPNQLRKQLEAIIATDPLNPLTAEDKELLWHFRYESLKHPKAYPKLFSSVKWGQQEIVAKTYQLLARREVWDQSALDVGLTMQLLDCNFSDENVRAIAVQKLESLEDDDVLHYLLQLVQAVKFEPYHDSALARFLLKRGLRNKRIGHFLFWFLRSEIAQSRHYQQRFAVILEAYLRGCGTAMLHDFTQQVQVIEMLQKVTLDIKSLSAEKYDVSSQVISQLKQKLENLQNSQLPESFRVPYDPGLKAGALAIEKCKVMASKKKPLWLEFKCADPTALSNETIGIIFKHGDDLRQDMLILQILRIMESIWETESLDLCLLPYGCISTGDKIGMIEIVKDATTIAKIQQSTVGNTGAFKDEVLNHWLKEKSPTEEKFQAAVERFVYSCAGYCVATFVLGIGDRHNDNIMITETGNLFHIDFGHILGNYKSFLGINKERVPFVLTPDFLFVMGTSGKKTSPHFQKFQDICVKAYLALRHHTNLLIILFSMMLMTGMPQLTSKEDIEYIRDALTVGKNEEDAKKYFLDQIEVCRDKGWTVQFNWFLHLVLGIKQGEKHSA
Outline: (§1)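 Compound given as an 11-point threefold series from 30 μM, in technical duplicate. Kd from a Hill fit with slope fixed at −1.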

[3] = target: PI3-kinase p110-alpha/p85-alpha (Homo sapiens, UniProt P42336); experiment: Inhibition of alexa fluor 647-labeled kinase tracer 314 binding to recombinant human N-terminal His-tagged p110alpha/p85alpha expressed in baculovirus expression system measured after 60 mins by LanthaScreen TR-FRET assay relative to control
Chain of PI3-kinase p110-alpha/p85-alpha (P27986 whole entry): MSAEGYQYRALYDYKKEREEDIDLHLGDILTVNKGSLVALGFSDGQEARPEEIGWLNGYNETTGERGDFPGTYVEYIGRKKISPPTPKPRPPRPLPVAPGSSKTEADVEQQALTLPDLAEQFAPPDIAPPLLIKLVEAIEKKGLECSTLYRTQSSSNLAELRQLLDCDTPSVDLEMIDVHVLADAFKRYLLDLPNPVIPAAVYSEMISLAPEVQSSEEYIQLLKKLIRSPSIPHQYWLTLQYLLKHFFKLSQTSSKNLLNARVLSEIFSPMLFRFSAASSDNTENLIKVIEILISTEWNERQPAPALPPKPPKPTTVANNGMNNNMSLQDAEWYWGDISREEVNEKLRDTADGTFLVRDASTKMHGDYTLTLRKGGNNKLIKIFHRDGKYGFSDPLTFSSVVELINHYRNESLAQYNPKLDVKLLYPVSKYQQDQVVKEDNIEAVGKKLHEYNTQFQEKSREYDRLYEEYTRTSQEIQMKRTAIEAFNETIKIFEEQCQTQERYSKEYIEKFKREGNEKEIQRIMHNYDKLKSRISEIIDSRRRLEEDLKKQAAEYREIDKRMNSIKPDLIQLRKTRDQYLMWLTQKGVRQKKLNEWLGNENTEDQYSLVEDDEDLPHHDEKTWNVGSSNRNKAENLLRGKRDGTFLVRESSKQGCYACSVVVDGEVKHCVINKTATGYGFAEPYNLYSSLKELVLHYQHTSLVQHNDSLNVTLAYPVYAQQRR
Chain of PI3-kinase p110-alpha/p85-alpha (P42336 whole entry): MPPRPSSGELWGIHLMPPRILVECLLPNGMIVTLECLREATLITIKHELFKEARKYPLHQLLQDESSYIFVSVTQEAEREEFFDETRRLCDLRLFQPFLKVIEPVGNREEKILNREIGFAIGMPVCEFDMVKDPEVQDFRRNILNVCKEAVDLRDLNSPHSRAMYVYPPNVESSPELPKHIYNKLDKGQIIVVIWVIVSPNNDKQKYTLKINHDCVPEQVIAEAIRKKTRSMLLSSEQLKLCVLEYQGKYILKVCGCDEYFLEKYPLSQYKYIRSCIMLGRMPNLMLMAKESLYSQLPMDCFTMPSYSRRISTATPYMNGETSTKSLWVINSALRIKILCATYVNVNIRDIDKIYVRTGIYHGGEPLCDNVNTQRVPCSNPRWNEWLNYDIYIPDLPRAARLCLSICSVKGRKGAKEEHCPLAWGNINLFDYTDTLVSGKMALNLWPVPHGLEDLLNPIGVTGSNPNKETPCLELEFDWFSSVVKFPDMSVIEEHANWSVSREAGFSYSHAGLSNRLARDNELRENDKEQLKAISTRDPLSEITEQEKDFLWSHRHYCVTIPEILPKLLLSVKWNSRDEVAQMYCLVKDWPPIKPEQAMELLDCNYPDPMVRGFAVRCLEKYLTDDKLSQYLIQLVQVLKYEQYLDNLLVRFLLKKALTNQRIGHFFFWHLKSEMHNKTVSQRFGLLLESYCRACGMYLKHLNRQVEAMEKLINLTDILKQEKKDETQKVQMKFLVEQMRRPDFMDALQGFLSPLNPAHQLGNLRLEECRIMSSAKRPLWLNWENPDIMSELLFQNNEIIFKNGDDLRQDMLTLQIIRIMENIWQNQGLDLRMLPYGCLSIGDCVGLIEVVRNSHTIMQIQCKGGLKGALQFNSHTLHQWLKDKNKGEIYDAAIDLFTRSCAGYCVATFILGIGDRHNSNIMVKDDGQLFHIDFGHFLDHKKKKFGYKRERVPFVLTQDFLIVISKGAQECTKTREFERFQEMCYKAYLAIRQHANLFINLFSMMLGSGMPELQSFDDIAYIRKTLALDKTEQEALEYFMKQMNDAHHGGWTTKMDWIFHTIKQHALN

[4] = Inhibition of mTORC1 in human A2058 cells assessed as reduction in RPS6 phosphorylation at S235/236 residue incubated for 1 hrs by Western blot analysis; assay type: cell-based; settings: A2058, 1 h
Outline: (§2)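 A2058 cells grown 24 h at 37 °C, then exposed to inhibitor or DMSO for 1 h. Cells were PFA-fixed and stained for pPKB Ser473 or pS6 Ser235/236 by in-cell western with IR-dye secondary antibodies. Signal normalized to tubulin and to DMSO. IC50 from a 7-point (triplicate) or 11-point (duplicate) 1:2 series.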

[5] = target: Phosphatidylinositol 4,5-bisphosphate 3-kinase catalytic subunit beta isoform (Homo sapiens, UniProt P42338); experiment: Binding affinity to wild-type human partial length PIK3CB (P118 to S1070 residues) expressed in HEK293 cells measured after 1 hr by Kinomescan method; assay type: cell-based; outline: as §1
Chain of Phosphatidylinositol 4,5-bisphosphate 3-kinase catalytic subunit beta isoform (P42338 whole entry, the tested form may be a part, canonical isoform): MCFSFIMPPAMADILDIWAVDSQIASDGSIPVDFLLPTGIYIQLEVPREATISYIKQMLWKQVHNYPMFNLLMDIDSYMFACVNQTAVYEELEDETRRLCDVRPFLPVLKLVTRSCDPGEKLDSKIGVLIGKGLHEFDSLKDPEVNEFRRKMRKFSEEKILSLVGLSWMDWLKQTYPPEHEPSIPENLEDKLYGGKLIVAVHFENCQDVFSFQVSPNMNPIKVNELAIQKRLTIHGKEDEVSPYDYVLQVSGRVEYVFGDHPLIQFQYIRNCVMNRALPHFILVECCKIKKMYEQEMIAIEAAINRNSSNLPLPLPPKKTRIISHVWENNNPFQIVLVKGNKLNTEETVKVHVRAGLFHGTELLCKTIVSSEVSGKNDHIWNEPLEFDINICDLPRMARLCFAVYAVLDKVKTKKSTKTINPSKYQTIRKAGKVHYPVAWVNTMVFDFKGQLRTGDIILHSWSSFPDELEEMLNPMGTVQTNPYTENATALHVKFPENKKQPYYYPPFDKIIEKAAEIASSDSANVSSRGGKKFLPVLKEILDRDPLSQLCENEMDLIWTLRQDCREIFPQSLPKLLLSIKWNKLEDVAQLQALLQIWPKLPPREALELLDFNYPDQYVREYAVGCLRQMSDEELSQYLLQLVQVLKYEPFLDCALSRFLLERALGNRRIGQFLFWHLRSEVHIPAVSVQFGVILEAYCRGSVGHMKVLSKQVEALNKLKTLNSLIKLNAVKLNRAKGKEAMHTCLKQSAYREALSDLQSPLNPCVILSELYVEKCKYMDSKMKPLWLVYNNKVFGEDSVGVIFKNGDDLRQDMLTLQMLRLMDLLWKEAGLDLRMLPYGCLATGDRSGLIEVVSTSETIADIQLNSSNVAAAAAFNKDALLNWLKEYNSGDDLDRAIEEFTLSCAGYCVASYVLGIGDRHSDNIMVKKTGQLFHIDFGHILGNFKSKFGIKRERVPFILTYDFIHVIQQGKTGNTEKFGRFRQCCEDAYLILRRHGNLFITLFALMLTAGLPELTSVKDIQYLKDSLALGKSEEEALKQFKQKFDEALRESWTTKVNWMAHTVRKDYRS

[6] = Inhibition of mTOR2 in human A2058 cells assessed as reduction in PKB/Akt phosphorylation at Ser473 incubated for 1 hr by Western blot analysis; assay type: cell-based; settings: A2058, 1 h; outline: as §2
[7] = target: Phosphatidylinositol 3-kinase catalytic subunit type 3 (Homo sapiens, UniProt Q8NEB9); experiment: Binding affinity to wild-type human partial length VPS34 (S282 to H879 residues) expressed in HEK293 cells measured after 1 hr by Kinomescan method; assay type: cell-based; outline: as §1
Chain of Phosphatidylinositol 3-kinase catalytic subunit type 3 (Q8NEB9 whole entry, the tested form may be a part, canonical isoform): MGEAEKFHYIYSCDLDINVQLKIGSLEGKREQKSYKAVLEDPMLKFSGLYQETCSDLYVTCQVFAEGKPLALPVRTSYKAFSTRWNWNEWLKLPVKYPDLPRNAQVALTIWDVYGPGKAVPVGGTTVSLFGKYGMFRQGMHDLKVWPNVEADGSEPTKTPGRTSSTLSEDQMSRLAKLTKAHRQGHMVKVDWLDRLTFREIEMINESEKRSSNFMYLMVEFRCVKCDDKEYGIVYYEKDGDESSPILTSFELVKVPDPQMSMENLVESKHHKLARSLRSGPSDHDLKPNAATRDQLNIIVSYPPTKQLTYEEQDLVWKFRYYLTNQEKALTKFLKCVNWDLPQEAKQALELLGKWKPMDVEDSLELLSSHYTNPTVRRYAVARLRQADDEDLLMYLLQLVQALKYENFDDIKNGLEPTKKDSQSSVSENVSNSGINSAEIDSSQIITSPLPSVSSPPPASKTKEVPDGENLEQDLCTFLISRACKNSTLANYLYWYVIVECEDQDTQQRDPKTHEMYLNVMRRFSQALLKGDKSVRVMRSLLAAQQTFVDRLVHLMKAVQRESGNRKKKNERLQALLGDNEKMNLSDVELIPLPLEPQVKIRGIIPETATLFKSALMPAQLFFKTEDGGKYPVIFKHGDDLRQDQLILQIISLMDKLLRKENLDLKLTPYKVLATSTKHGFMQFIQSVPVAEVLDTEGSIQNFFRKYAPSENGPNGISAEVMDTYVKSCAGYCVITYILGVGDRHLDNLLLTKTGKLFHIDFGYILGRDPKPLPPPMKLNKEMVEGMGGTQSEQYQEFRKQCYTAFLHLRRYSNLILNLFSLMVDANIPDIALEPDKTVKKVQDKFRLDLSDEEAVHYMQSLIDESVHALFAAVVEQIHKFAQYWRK

[8] = target: T2, Phosphatidylinositol 4,5-bisphosphate 3-kinase catalytic subunit delta isoform (Homo sapiens, UniProt O00329); experiment: Binding affinity to wild-type human partial length PIK3CD (R108 to Q1044 residues) expressed in HEK293 cells measured after 1 hr by Kinomescan method; assay type: cell-based; outline: as §1
T2 sequence (O00329 whole entry): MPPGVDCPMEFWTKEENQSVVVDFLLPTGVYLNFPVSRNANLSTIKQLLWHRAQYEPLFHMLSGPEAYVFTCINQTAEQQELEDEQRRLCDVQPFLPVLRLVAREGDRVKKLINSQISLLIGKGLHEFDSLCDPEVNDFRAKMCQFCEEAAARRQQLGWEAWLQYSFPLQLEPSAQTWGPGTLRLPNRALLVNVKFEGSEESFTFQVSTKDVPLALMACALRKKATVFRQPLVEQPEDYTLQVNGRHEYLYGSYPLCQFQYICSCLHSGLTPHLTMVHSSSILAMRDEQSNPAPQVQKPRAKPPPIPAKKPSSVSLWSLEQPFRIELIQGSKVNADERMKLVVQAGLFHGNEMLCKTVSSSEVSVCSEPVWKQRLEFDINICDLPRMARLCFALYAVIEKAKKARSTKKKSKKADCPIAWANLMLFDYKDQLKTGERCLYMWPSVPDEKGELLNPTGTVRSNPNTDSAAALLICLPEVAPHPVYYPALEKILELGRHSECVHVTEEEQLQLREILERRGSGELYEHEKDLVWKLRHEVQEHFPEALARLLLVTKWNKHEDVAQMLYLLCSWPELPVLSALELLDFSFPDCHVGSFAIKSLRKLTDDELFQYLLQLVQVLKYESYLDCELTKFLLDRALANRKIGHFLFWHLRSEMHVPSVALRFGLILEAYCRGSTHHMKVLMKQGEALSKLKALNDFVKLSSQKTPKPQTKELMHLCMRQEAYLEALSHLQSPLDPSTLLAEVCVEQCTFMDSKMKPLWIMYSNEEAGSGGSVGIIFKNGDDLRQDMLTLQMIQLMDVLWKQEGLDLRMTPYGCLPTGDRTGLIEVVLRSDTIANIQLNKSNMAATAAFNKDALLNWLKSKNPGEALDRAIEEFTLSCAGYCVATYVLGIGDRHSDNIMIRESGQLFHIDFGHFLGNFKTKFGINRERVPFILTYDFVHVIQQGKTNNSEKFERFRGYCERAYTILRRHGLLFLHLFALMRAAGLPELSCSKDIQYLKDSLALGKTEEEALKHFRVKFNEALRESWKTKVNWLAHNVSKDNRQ

[9] = target: Phosphatidylinositol 4-kinase beta (Homo sapiens, UniProt Q9UBF8); experiment: Binding affinity to wild-type human full length PIK4CB (M1 to M828 residues) expressed in HEK293 cells measured after 1 hr by Kinomescan method; assay type: cell-based; outline: as §1
[10] = target: Phosphatidylinositol 4,5-bisphosphate 3-kinase catalytic subunit alpha isoform (Homo sapiens, UniProt P42336); experiment: Binding affinity to wild-type human partial length PIK3CA (R108 to N1068 residues) expressed in HEK293 cells measured after 1 hr by Kinomescan method; assay type: cell-based; outline: as §1
Chain of Phosphatidylinositol 4,5-bisphosphate 3-kinase catalytic subunit alpha isoform (P42336 whole entry, the tested form may be a part, canonical isoform): as the sequence (P42336 whole entry) above

| SMILES | Activity [1] | remaining at 1 h, 1 µM (CYP1A1) [%] | Kd [2] [nM] | Ki [3] [nM] | IC50 [4] [nM] | Kd [5] [nM] | IC50 [6] [nM] | Kd [7] [nM] | Kd [8] [nM] | Kd [9] [µM] | Kd [10] [nM] |
| --- | --- | --- | --- | --- | --- | --- | --- | --- | --- | --- | --- |
| C[C@@H]1COCCN1c1nc(-c2cnc(N)cc2C(F)F)nc(N2CCOCC2(C)C)n1 | Not Active | 1.9 | 595 | 469 | 61 | 1350 | 191 | 28 | 2450 | > 30 | 81 |
| C[C@@H]1COCCN1c1nc(-c2cnc(N)cc2C(F)F)nc(N2[C@H](C)COC[C@@H]2C)n1 | Not Active | 45.1 | 1350 | 287 | 71 | 1450 | 96 | 65 | 3500 | > 30 | 110 |
